# Experimental data: ChEMBL document CHEMBL3877298, “Discovery of benzimidazole derivatives as modulators of mitochondrial function: A potential treatment for Alzheimer's disease” (Eur J Med Chem, 2017)
# Experiments:
# [1] = target: Translocator protein (Mus musculus) (UniProt P50637); test: Inhibition of TSPO in mouse HT22 cells assessed as protection against amyloid beta (1 to 42)-induced mitochondrial membrane potential loss by measuring recovery of mitochondrial membrane potential at 5 uM preincubated for 10 mins followed by amyloid beta (1 to 42) addition measured every 1 hr for 3 hrs by JC1 staining based fluorescence assay relative to control; assay type: cell-based; parameters: scale not given: the % may be the effect or the level left; conditions: HT-22
# Chain of Translocator protein (Mus musculus) (P50637 whole entry, looked up): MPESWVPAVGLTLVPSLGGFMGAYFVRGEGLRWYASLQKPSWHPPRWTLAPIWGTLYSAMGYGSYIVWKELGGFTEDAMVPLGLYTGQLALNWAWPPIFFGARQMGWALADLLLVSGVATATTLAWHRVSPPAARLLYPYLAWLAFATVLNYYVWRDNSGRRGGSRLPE
# Method in brief: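 HT22 cells at 30,000 per well were loaded with 7.5 µM JC-1 in phenol red-free Opti-MEM for 1 h 15 min at 37 °C, then washed. Cells were treated with compound (5 µM) and Aβ1-42 (5 µM); vehicle wells received DMSO. Green (485/535) and red (560/595) fluorescence were read hourly for 3 h. Recovery was normalised between Aβ-damaged (0%) and normal (100%) ratio.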
# [2] = Cytotoxicity against mouse HT22 cells assessed as cell viability at 5 uM after 24 hrs by MTT assay relative to control; assay type: toxicity, HT-22; conditions: read-out: Activity
# Method in brief: (§1)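 MTT was added for 2 h, then solubilising solution (10% Triton X-100 in isopropanol with 0.1 M HCl) for 2 h more. Absorbance read at 560 nm; % inhibition normalised to vehicle, and viability taken from compound-only wells.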
# [3] = target: Translocator protein (Mus musculus) (UniProt P50637); test: Inhibition of TSPO in mouse HT22 cells assessed as inhibition of amyloid beta (1 to 42)-induced toxicity at 5 uM after 24 hrs by MTT assay relative to control; assay type: cell-based; conditions: HT-22
# Method in brief: as §1, with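 “HT22 cells at 5000 per well were treated with compound (5 µM), with or without Aβ1-42 (5 µM), for 24 h at 37 °C. MTT” for “MTT”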
# [4] = target: Translocator protein (Mus musculus) (UniProt P50637); test: Inhibition of TSPO in mouse HT22 cells assessed as protection against amyloid beta (1 to 42)-induced mitochondrial membrane potential loss by measuring recovery of ATP production at 5 uM preincubated for 10 mins followed by amyloid beta (1 to 42) addition measured after 7 hrs by luciferase reporter gene assay relative to control; assay type: cell-based; parameters: scale not given: the % may be the effect or the level left; conditions: HT-22
# Method in brief: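 HT22 cells at 7000 per well were given compound (5 µM) for 10 min at 37 °C, then Aβ1-42 (5 µM) or DMSO vehicle, and incubated 7 h. Cells were washed, lysed in 1% Triton X-100, and protein-equalised by BCA. ATP was measured by luciferin/luciferase luminescence and normalised to vehicle.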
# [5] = target: Translocator protein (Mus musculus) (UniProt P50637); test: Inhibition of TSPO in mouse HT22 cells assessed as inhibition of amyloid beta (1 to 42)-induced ROS generation at 5 uM after 6 hrs by DCFDA staining based fluorescence assay relative to control; assay type: cell-based; conditions: HT-22
SMILES,Activity [1],further results
Cc1ccc(Cn2c(SCc3ccc(F)cc3)nc3ncccc32)cc1,15%,
O=C(Cn1c(-c2cc(Cl)ccc2Cl)nc2cc(Cl)ccc21)Nc1cc(Cl)cc(Cl)c1,77%,
O=C(NCCCN1CCCC1)c1ccc(Cn2c(Cc3c(Cl)cccc3Cl)nc3ccccc32)cc1,79%,"viability at 24 h, 5 µM [2]: 100 to 101%; inhibition [3]: 12%; Activity [4]: 31%; inhibition [5]: 15%"
Cc1ccc(C(C)C)cc1NC(=O)Cc1nc2ccccc2n1Cc1ccc(C(=O)NCCCN2CCCCC2)cc1,80%,"viability at 24 h, 5 µM [2]: 100%; Activity [4]: 23%"
O=C(Cn1c(-c2ccccc2)nc2ccccc21)Nc1cc(Cl)cc(Cl)c1,69%,
Cc1cccc(C(C)(C)C)c1NC(=O)Cn1c(-c2cc(Cl)ccc2Cl)nc2ccccc21,41%,
Cc1cccc(C(C)(C)C)c1NC(=O)Cn1c(Cc2ccccc2)nc2ccccc21,38%,
O=C(c1ccc(CSc2nc3ncccc3n2Cc2ccc(F)cc2)cc1)N1CCCCC1,37%,
CCC1CCCCN1C(=O)Cn1c(SCc2cccc(C(F)(F)F)c2)nc2ncccc21 (stereo unspecified),25%,
CN(C)C(=O)c1ccc(Cn2c(Cc3c(Cl)cccc3Cl)nc3ccccc32)cc1,73%,
Cc1ccc(C(C)C)cc1NC(=O)Cn1c(-c2ccccc2)nc2ccccc21,63%,"viability at 24 h, 5 µM [2]: 67%; Activity [4]: 19%"
O=C(CCn1c(-c2ccc(Cl)cc2)nc2ccccc21)Nc1ccccc1F,65%,
CC(C)(C)c1cc(NC(=O)Cn2c(Cc3ccc(Cl)c(Cl)c3)nc3ccccc32)cc(C(C)(C)C)c1,42%,
Cc1c(Cl)cccc1NC(=O)Cn1c(SCc2ccccc2F)nc2ccncc21,30%,
O=C(Cn1c(-c2cc(Cl)ccc2Cl)nc2ccc(Cl)cc21)Nc1cc(Cl)cc(Cl)c1,18%,
O=C(NCCN1CCOCC1)c1ccc(Cn2c(SCc3ccc(F)cc3)nc3ncccc32)cc1,47%,
COc1ccc(OC)c(Cc2nc3ccccc3n2CC(=O)Nc2cc(Cl)cc(Cl)c2)c1,68%,"viability at 24 h, 5 µM [2]: 81 to 82%; inhibition [3]: 12%; Activity [4]: 94%; inhibition [5]: 0%"
CC[C@@H](C(=O)Nc1ccccc1OC)n1c(SCc2ccc(C)cc2)nc2ccncc21,43%,
CCCSCCCNC(=O)c1ccc(CSc2nc3ncccc3n2Cc2cccc(C)c2)cc1,58%,
COc1ccc(NC(=O)Cn2c(SCc3ccc(C)cc3)nc3ccncc32)c(OC)c1OC,27%,
CCN(CC)CCCNC(=O)c1ccc(Cn2c(SCc3ccc(F)cc3)nc3ncccc32)cc1,38%,
COc1ccc(CC(=O)Cn2c(SCc3ccc(F)cc3)nc3ccncc32)c(OC)c1,34%,
COc1ccc(OC)c(Cc2nc3ccccc3n2CC(=O)Nc2cc(C(C)C)ccc2C)c1,81%,"viability at 24 h, 5 µM [2]: 96%; Activity [4]: 0%"
Cc1ccc(C(C)C)c(OC[C@H](O)Cn2c(Cc3ccccc3)nc3ccccc32)c1,53%,
Cc1ccc(C(C)C)cc1NC(=O)Cn1c(Cc2ccc(Cl)c(Cl)c2)nc2ccccc21,57%,
C=CCN(C(=O)Cn1c(SCc2ccc(F)cc2)nc2ccncc21)c1ccccc1,-1%,

SMILES,Activity [1],further results
Cc1cccc(C(C)(C)C)c1NC(=O)Cn1c(-c2ccccc2)nc2ccccc21,65%,"viability at 24 h, 5 µM [2]: 65 to 95%; inhibition [3]: 16%; Activity [4]: 55%; inhibition [5]: 0%"
Cc1ccc(C(C)C)cc1NC(=O)Cn1c(-c2cc(Cl)ccc2Cl)nc2ccccc21,91%,"viability at 24 h, 5 µM [2]: 93%; Activity [4]: 0%"
CN1CCN(CCCNC(=O)c2ccc(Cn3c(Cc4c(Cl)cccc4Cl)nc4ccccc43)cc2)CC1,86%,
Cc1ccc(C(C)C)cc1NC(=O)Cn1c(-c2cc(Cl)ccc2Cl)nc2cc(Cl)ccc21,60%,"viability at 24 h, 5 µM [2]: 78%; Activity [4]: 3%"
CC(C)(C)c1cc(NC(=O)Cn2c(Cc3ccccc3)nc3ccccc32)cc(C(C)(C)C)c1,29%,
CCN1CCCC1CNC(=O)c1ccc(Cn2c(CC(=O)Nc3cc(C(C)C)ccc3C)nc3ccccc32)cc1 (stereo unspecified),68%,
CCCN(CCC)C(=O)Cn1c(SCc2cccc(Cl)c2)nc2ccncc21,34%,
CCCSCCNC(=O)c1ccc(Cn2c(SCc3ccccc3)nc3ncccc32)cc1,23%,
O=C(NCCCN1CCOCC1)c1ccc(Cn2c(Cc3c(Cl)cccc3Cl)nc3ccccc32)cc1,76%,"viability at 24 h, 5 µM [2]: 98%; Activity [4]: 1%"
COc1ccc(OC)c(-c2nc3ccccc3n2CC(=O)Nc2cc(Oc3ccc(-c4ccccc4)cc3)ccc2F)c1,0%,
O=C(NCCN1CCCCC1)c1ccc(Cn2c(SCc3ccc(F)cc3)nc3ncccc32)cc1,45%,
O=C(NCCCc1cccs1)c1ccc(Cn2c(SCc3ccc(F)cc3)nc3ncccc32)cc1,46%,
Cc1ccc(C(C)C)cc1NC(=O)Cn1c(Cc2ccccc2)nc2ccccc21,24%,
O=C(NCCCc1ccco1)c1ccc(Cn2c(SCc3ccc(F)cc3)nc3ncccc32)cc1,52%,
O=C(Cn1c(SCc2ccc(F)cc2)nc2ncccc21)Nc1ccc2c(c1)OCO2,-7%,
O=C(Cn1c(Cc2ccccc2)nc2ccccc21)Nc1cc(Oc2ccc(-c3ccccc3)cc2)ccc1F,0%,
CN1CCC(NC(=O)c2ccc(Cn3c(Cc4c(Cl)cccc4Cl)nc4ccccc43)cc2)CC1,81%,"viability at 24 h, 5 µM [2]: 94%; Activity [4]: 8%"
O=C(Cn1c(-c2cc(Cl)ccc2Cl)nc2ccccc21)Nc1cc(Cl)cc(Cl)c1,91%,"viability at 24 h, 5 µM [2]: 107%; Activity [4]: 0%"
COc1ccc(NC(=O)Cn2c(SCc3cc(C)ccc3C)nc3ccncc32)c(OC)c1OC,43%,
CC(C)(C)c1cc(NC(=O)Cn2c(-c3ccccc3)nc3ccccc32)cc(C(C)(C)C)c1,86%,"viability at 24 h, 5 µM [2]: 71%; Activity [4]: 4%"
CCCN(CCC)C(=O)Cn1c(SCc2ccc(F)cc2)nc2ccccc21,57%,Activity [4]: 20%
Cc1ccc(C(C)C)cc1NC(=O)Cc1nc2ccccc2n1Cc1ccc(C(=O)NCCCN(C)C)cc1,68%,"viability at 24 h, 5 µM [2]: 97%; Activity [4]: 14%"
COc1ccc(OC)c(-c2nc3ccccc3n2CC(=O)Nc2cc(C(C)C)ccc2C)c1,41%,
O=C(NCCN1CCCCC1)c1ccc(Cn2c(Cc3c(Cl)cccc3Cl)nc3ccccc32)cc1,89%,"viability at 24 h, 5 µM [2]: 87%; Activity [4]: 4%"
CCN1CCCC1CNC(=O)c1ccc(Cn2c(SCc3ccc(F)cc3)nc3ncccc32)cc1 (stereo unspecified),61%,
